Source: PubChem BioAssay
GPR7 antagonist: antagonists of human GPR7 (neuropeptides B/W receptor 1). inhibition, % at 4.4 µM. AID 1861. P48145. hit rate 1.1% among 290,000. GPR7-expressing cells, fluorescence antagonist assay; in the data active = inhibition above about 16%, passing the limit was not always enough;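 also: cells stimulated with the agonist NPW; 0% = agonist with vehicle and 100% = vehicle without agonist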
Target sequence (P48145 whole entry, looked up): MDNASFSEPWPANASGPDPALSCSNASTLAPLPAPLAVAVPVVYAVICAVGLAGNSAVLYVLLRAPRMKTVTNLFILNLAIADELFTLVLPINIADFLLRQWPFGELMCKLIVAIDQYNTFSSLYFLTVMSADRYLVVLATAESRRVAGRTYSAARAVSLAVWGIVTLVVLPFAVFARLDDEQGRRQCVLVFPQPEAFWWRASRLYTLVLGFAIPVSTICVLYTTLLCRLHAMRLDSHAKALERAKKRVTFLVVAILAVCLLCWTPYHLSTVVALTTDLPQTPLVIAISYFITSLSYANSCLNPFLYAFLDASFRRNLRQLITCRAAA
OX1R antag-1: antagonists of human orexin 1 receptor; hit rate 0.43% among 330,000; inhibition, % at 5 µM; O43613; AID 434989; CHO/OX1R cells, Fluo-8 calcium fluorescence, orexin A;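 active = inhibition above its plate's threshold, mean inhibition of all tested compounds on the plate plus 3 SD, cut at about 37% in these data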;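 also: 0% = orexin A challenge wells and 100% = SB-334867-A antagonist wells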
Target sequence (O43613 whole entry, looked up): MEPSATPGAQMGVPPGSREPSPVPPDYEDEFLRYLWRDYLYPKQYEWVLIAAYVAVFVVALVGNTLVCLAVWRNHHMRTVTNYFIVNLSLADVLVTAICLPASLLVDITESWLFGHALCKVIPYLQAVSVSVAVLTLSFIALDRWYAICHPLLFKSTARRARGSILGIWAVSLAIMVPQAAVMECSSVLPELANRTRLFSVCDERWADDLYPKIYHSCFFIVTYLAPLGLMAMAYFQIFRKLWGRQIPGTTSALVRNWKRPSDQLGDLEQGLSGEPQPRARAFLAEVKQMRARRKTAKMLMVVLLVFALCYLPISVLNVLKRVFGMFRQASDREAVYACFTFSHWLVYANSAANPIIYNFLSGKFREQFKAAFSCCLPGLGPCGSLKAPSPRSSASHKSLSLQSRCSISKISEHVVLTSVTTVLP
OX1R antag-2: OX1R (human) antagonism; OX1R-expressing cells, FRET antagonist read-out; inhibition, % at 6.6 µM; hit rate 1.8% among 330,000; AID 485270; in the data active = inhibition mostly above about 38%, no sharp cut-off; inactive = mostly below about 40%;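 also: 0% = agonist challenge alone and 100% = reference antagonist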
TAAR1 antag: antagonists of human TAAR1; inhibition, % at 3 µM; CHO RD-HGA16 TAAR1, Fluo-8 calcium fluorescence, antagonist; hit rate 1.5% among 360,000; AID 624466;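 active = inhibition above a per-plate cutoff, the mean inhibition of test compounds on that plate plus 3 SD, cut at about 49% in these data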;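 also: 0% = DMSO plus EC80 beta-PEA response and 100% = DMSO alone without agonist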
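Assay system: CHO-derived RD-HGA16 cells stably expressing human TAAR1 plus Gα16. Timing: 140 s kinetic read after compound, 140 s after agonist. Technique: kinetic Fluo-8 calcium fluorescence measurement. Measure: % inhibition of agonist calcium response.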
TAAR1 agonist: agonists of human TAAR1 | hit rate 0.99% among 360,000 | AID 624467 | activation, % at 3 µM | CHO RD-HGA16 TAAR1, Fluo-8 calcium fluorescence; vehicle wells 0%, saturating PEA agonist 100%;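 active = activation above the mean activation of all test compounds in the run plus 3 SD, cut at about 38% in these data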
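System: CHO-derived RD-HGA16 cells with stable Gα16 and human TAAR1 / Times: 17-24 h plating, Fluo-8 75 min 37 °C, 30 min RT / Technique: calcium-sensitive Fluo-8 signal, excitation 470-495, emission 515-575 nm / Measure: % activation relative to PEA EC100 response / Benchmarks: DMSO and PEA EC100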
CHO parental Ca: counter-screen: ATP calcium response change in parental CHO cells. parental CHO-K1, ATP-induced calcium, Fluo-8 fluorescence. hit rate 0.63% among 330,000. AID 463079. inhibition, % at 5.6 µM;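 active = inhibition above that plate's mean sample inhibition plus 3 SD, cut at about 26% in these data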;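 also: 0% = ATP-challenged DMSO wells and 100% = DMSO wells without ATP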
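Assay system: parental CHO cells; Read-out basis: percent inhibition of ATP-evoked calcium rise, normalized to controls; Benchmarks: ATP and no-ATP DMSO wells; Compound dosing: single nominal dose of 5.6 µM per compound; Signal: Fluo-8 calcium dye fluorescence; Also added: ATP as calcium-mobilizing challenge; Repeats: singlicate.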
TAAR1 ag confirm: human TAAR1 agonism, confirmed; CHO RD-HGA16 TAAR1, Fluo-8 calcium fluorescence; scaled: DMSO 0%, maximal phenethylamine 100%; AID 651783; hit rate 82% among 2,400; shares compounds with TAAR1 agonist; activation, % at 3 µM;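 active = activation above a cutoff set at the run's mean compound activation plus 3 SD, cut at about 39% in these data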
Ga16 nonsel ag: nonselective agonist in parental cells, TAAR1 agonist counter-screen; activation, % at 3 µM; hit rate 50% among 2,400; CHO-Ga16 parental, Fluo-8 calcium fluorescence; normalized to maximal ATP response, DMSO zero; shares compounds with TAAR1 agonist;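 active = activation above the run cutoff, the mean activation over all tested wells plus 3 SD, cut at about 12% in these data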;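 also: 0% = DMSO wells and 100% = maximal ATP response on the peak over basal ratio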
TAAR1 desensitize: counter-screen for human TAAR1 agonists: agonists that desensitize TAAR1; shares compounds with TAAR1 agonist; CHO RD-HGA16 hTAAR1, Fluo-8 calcium, beta-PEA response inhibition; inhibition, % at 3 µM; hit rate 46% among 2,400; AID 651951;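 active = inhibition above the run cutoff, the mean inhibition of all test compounds plus 3 SD, cut at about 49% in these data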;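 also: beta-PEA stimulus applied at its EC80; loss of beta-PEA calcium signal after compound pretreatment read as receptor desensitization; 0% = DMSO with beta-PEA at EC80 and 100% = DMSO alone without agonist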
Ga16 nonsel ant: nonselective Ga16 antagonism, counter-screen. inhibition, % at 3 µM. hit rate 39% among 2,400. AID 651952. shares compounds with TAAR1 agonist. CHO-Ga16 ATP-induced calcium, Fluo-8 fluorescence;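 active = inhibition above the plate's mean compound inhibition plus 3 SD, computed per plate, cut at about 22% in these data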;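 also: 0% = EC80 ATP with DMSO and 100% = DMSO wells without ATP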
Starred values were filed as active, the others as inactive; . = no result shown; + = active, no number. Rows were chosen to be rich in hits. Some 4.5% of all compounds tested hit in one or more screens of this group.

SMILES	GPR7 antagonist	OX1R antag-1	OX1R antag-2	TAAR1 antag	TAAR1 agonist	CHO parental Ca	TAAR1 ag confirm	Ga16 nonsel ag	TAAR1 desensitize	Ga16 nonsel ant
CCOc1cccc(-c2c(C(=O)N/N=C/c3cccs3)nnn2-c2nonc2N)c1	-6	-8	8	21	110*	-12	91*	55*	38	21
Cn1c(=O)c(C(=O)CN2CCCCCC2)c(N)n(Cc2ccccc2)c1=O	-9	-15	11	-30	3	-16	.	.	.	.
CC(=O)Nc1ccc(NC(=O)C(=O)NCC(c2ccco2)N2CCc3ccccc3C2)cc1 (stereo not drawn)	.	17	19	16	78*	49*	93*	4	36	7
COC(=O)C1=C(C)N(Cc2cccc(C(F)(F)F)c2)C(=NCC2CC2)NC1c1cccc(C(F)(F)F)c1 (stereo not drawn)	.	.	.	56*	50*	.	53*	26*	54*	44*
c1ccc(CN(CC2=NCCN2)c2ccccc2)cc1	-6	-10	17	-3	66*	-2	92*	3	67*	12
Cc1cc(C(=O)COC(=O)C2=NNC(=O)CC2)c(C)n1CCc1ccccc1	-10	-23	17	15	61*	-25	86*	3	76*	10
N#Cc1c(NCCN)nc(-c2ccccc2)c2c1CCCC2	-6	-11	11	-28	54*	-25	38*	5	9	8
NC(CCc1ccccc1)c1csc(Nc2ccc(C(F)(F)F)cn2)n1 (stereo not drawn)	.	.	.	21	56*	.	40*	25*	40	36*
Cc1ccc(-c2noc(CCC(=O)Nc3ccc4c(c3)OCO4)n2)cc1	-10	26	45	80*	83*	25	3	6	14	24*
CCOc1ccc(/C(C)=N/NC(=O)c2nnn(-c3nonc3N)c2-c2cccs2)cc1	-13	2	18	47	119*	1	117*	88*	38	13
Cc1ccc(Cl)cc1N1CCN(C(=O)C2CCN(S(=O)(=O)c3cccnc3)CC2)CC1	3	21	32	23	13	15	.	.	.	.
Cc1cccc(/C=N/n2c(C)nc3ccccc3c2=O)c1	-14	-12	-2	-9	4	-4	.	.	.	.
O=C(NC(=S)NNC(=O)c1cc2ccccc2cc1O)c1ccco1	-9	-2	53	2	75*	-11	44*	37*	24	25*
Oc1ccc(C[C@@H]2CNCCN2CCC23CC4CC(CC(C4)C2)C3)cc1	.	0	16	5	48*	9	62*	31*	41	42*
CC(C)(C)OC(=O)N1CCC[C@@H]1C(=O)N1CCC[C@@H]1C(=O)NCc1ccccc1	.	.	.	6	-1	.	.	.	.	.
CC(C)Oc1ccc(Nc2ncnc3ccccc23)cc1	-10	-18	12	-2	1	-1	.	.	.	.
O=[N+]([O-])c1ccc(SNc2ccccc2)c([N+](=O)[O-])c1	.	.	.	31	4	.	.	.	.	.
COc1cccc(C2=NCCc3cc4c(cc32)OCO4)c1OC	-11	-20	18	-12	-1	-3	.	.	.	.
CC(Oc1ccc(Br)cc1)C(=O)Nc1ccc(S(=O)(=O)NC2=NCCCCC2)cc1 (stereo not drawn)	.	.	.	72*	95*	.	119*	78*	81*	47*
Cc1ccc(C)c(NC(=O)CN(C)C(=O)c2ccccc2OCc2c(C)noc2C)c1	.	-6	-4	0	2	-10	.	.	.	.
COC(=O)[C@]12CCCCC=C1N(Cc1cccc3ccccc13)C(=O)[C@H](CC(=O)NCCc1ccccc1OC)C2	.	.	.	-6	45*	.	44*	-1	15	20
O=C1c2ccccc2C(=O)c2c1ccc(C(=O)N1CCCCC1)c2NCCO	2	-11	25	-3	6	6	.	.	.	.
O=S(=O)(c1ccccc1)N1N=C(c2ccccc2)CC1c1ccccc1F (stereo not drawn)	7	-34	6	-8	-1	-14	.	.	.	.
Cc1ccc(N2CCN(C(=O)C3CCCN(c4ncnc5c4nc4n5CCCCC4)C3)CC2)c(C)c1 (stereo not drawn)	-3	-15	11	-8	7	-32	.	.	.	.
COc1cc(CNCCc2c[nH]c3ccccc23)ccc1OCc1ccc(F)cc1	21*	10	10	50*	60*	11	54*	30*	52*	49*
SMILES	GPR7 antagonist	OX1R antag-1	OX1R antag-2	TAAR1 antag	TAAR1 agonist	CHO parental Ca	TAAR1 ag confirm	Ga16 nonsel ag	TAAR1 desensitize	Ga16 nonsel ant
Cc1ccc(CCNC(=O)c2coc3nc4ccccc4nc23)cc1	-9	-19	30	8	70*	-14	27	3	16	23*
Cc1cccc(CCNCc2c(C(=O)O)c(C)n(-c3ccccc3)c2C)c1	-4	-35	0	6	58*	-29	78*	1	44	3
Cn1cc(CN2CCCC(C(=O)Nc3cccc(-c4cc5ccccc5[nH]4)c3)C2)cn1 (stereo not drawn)	15	-8	17	13	26	-6	.	.	.	.
CCCCCCC(=O)NC1CCCCN(C)C1=O (stereo not drawn)	.	.	.	6	0	.	.	.	.	.
COC(=O)[C@]12C[C@H](CC(=O)NCc3ccc(OC)c(OC)c3)C(=O)N(Cc3ccccc3)C1=C[C@H](C(C)(C)C)O[C@@H]2C	.	.	.	-14	0	.	.	.	.	.
Cc1ccc(C(=O)O/N=C(\N)Cc2cccc3ccccc23)cc1	5	-21	7	40	57*	-21	52*	-1	11	-1
CC1(c2ccc(Cl)cc2)NC(=O)N(CC(=O)Nc2ccc3c(c2)OCO3)C1=O (stereo not drawn)	.	.	.	36	59*	.	77*	24*	54*	24*
CCc1c(C)sc(NC(=S)Nc2cccnc2)c1C(=O)OC	-16	-18	9	-42	1	-7	.	.	.	.
COc1cccc(-n2c(SCC(=O)NC3CC3)nc3ccccc3c2=O)c1	.	.	.	-16	4	.	.	.	.	.
CN1CCN(C(c2ccc(Br)cc2)c2cc(Cl)c3cccnc3c2O)CC1 (stereo not drawn)	-2	24	7	-13	69*	12	121*	88*	76*	43*
O=C(Cc1ccc(N2CCNC2=O)cc1)N1CCCC(Nc2cccc(F)c2)C1 (stereo not drawn)	7	-78	4	-14	3	-13	.	.	.	.
CC(C)Oc1ccc(C(CCNCc2ccc(O)cc2)c2ccccc2)cc1 (stereo not drawn)	26	.	.	36	70*	.	57*	29*	40	35*
